The data set deals with MS2 coat protein. Nature of the data set: apparent Kd, MS2 coat protein; higher = weaker binding; RNA-MaP array; FMN 200 µM where present. In short, it runs like this: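 Green signal from SNAP-549-labelled MS2 coat protein was normalised to red-channel RNA signal and to the median Fmax of control clusters. The protein was titrated from 0.7 or 1.5 nM, doubling to 3 µM, without and then with constant ligand, over designs transcribed by stalled E. coli RNA polymerase on Illumina sequencing-chip clusters, in 100 mM Tris-HCl pH 7.5, 80 mM KCl, 4 mM MgCl2, BSA, DTT, yeast tRNA and Tween-20. The apparent Kd is the median of filtered per-cluster binding-curve fits.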

The mark [1] stands for this setting: designed as: OFF switch for flavin mononucleotide, no ligand.
Where [2] appears, read: ligand present: flavin mononucleotide, designed as: OFF switch for flavin mononucleotide.
[3] abbreviates: designed as: ON switch for flavin mononucleotide, no ligand.
Setting [4] is: ligand present: flavin mononucleotide, designed as: ON switch for flavin mononucleotide.

By apparent Kd is commonly meant a dissociation constant that holds for the conditions of the assay. Turning to “AACCGACAUGAGGAUCACCCAUGUCAGGAUAUGGACUGACACCCAAAGGGUGGAGGAACCAGAAGGGACUGGGC”, the “apparent Kd” value runs as follows: under setting [1], 39.9 nM; under setting [2], 101 nM.

Regarding “GCCCUCGCUGAGGAUAUUAUCUGGUUCGAUUGAUAAGAAGGCAGUACAUGAGGAUCACCCAUGUGGUUCGUUCG”, the “apparent Kd” value turned out to be 70.9 nM under setting [1] and 377 nM under setting [2].

On to “CCUUGACAUGAGGAUCACCCAUGUUAGGAUAUAACAUUAGACACUACAGUAUGUAGUGUUAGAAGGGAUAUGGG”, for which the “apparent Kd” value reads like this: under setting [1], 22.8 nM; under setting [2], 28.5 nM.

Consider “GUUUUCACAUGAGGAUAUGCUCGCAUUUCAAGAGCAGAAGGUAUGUCUUUAGACAUGAGGAUCACCCAUGUAUUUAUCAUUGAA”, for which the “apparent Kd” value is, setting by setting: under setting [3], 91.1 nM; under setting [4], 28.4 nM.

For the sequence “CUUGUUUAUGUGAGGAUAUACUGUUAGUAAUGUUUGUAGAAGGUACAUGAGGAUCACCCAUGUUUAUUUAUAUU”, the “apparent Kd” value reads like this: under setting [1], 19.2 nM; under setting [2], 18 nM.

For “AAUUGACACGUAGGAUAUCGAUCUAAUUUAAUUCGAGAAGGACGCACAUGAGGAUCACCCAUGUUUAAUGGAUUAGACAUGUUG”, the “apparent Kd” value came out at 162 nM under setting [1] and 328 nM under setting [2].

In the case of “UUGGACGUCGUAGGAUAUGUAGGAUAUUCCUACAUGAGGAUCACCCAUGUUGACAUGGAAGAAGGACAGAGGGACGAUGUCCAU”, the “apparent Kd” value runs as follows: under setting [3], 454 nM; under setting [4], 11.6 nM.

Consider “CUAUUCCGAGGAUAUACAUGAGGAUCACCCAUGUCGGGCCUCUGCGUUUAGCGCGUAAGUAGAAGGUGGGUUUC”, for which the “apparent Kd” value was found to be 31 nM under setting [1] and 32.9 nM under setting [2].

Turning to “CUUCGUAUAGAGGAUAUAGGUUACUACGGUAUCCUAGAAGGCUGUACAUGAGGAUCACCCAUGUACUUCAGAUC”, the “apparent Kd” value runs as follows: under setting [1], 12.9 nM; under setting [2], 16.1 nM.

Consider “GGUACCAUCACAGGAUAUGCUAUGGUUUCCGUAGCAGAAGGGUGAUAACAUGAGGAUCACCCAUGUGGUACCGGGCGUGAGCCC”, for which the “apparent Kd” value is, setting by setting: under setting [3], 741 nM; under setting [4], 201 nM.

As to “AGUAUGCACGCAGGAUAUACAUGAGGAUCACCCAUGUGGAACAGUGUAGUACUAGUUGAUCCUCAGUAGAAGGGCGGUCGAAUA”, the “apparent Kd” value turned out to be 44.2 nM under setting [1] and 56.6 nM under setting [2].

As to “UUCCGGCAUGUAGGAUAUGGAUCCGAUUAGGAUUUAGAAGGACAUGAGGAUCACCCAUGUGCAUUUAAUUAGUCAUUACCGUUU”, the “apparent Kd” value under setting [1] turned out to be 41.6 nM and the “apparent Kd” value under setting [2] was found to be 86.5 nM.

“AUGGUCAUGUUAGGAUAUGACGCGCUGUACGCAUCAGAAGGAACAUGAGGAUCACCCAUGUAUAGAGUAUUAUCGCUUACUCUC”: the “apparent Kd” value was 52.7 nM under setting [1] and 85.3 nM under setting [2].

Take “AGUGACGAUACAGGAUAUGCUGGACUUUGUCCAGCAGAAGGGUAUUAACAUGAGGAUCACCCAUGUUUCGUCACCAAAUUUAAU”: the “apparent Kd” value by setting is: under setting [3], 39.5 nM; under setting [4], 8.22 nM.

Turning to “CUGAUGUUAGGAUAUCAGGCGCCCGCCACUGGCAGGGCGCAUGAGAAGGGACAUGAGGAUCACCCAUGUAGUAA”, the “apparent Kd” value is, setting by setting: under setting [1], 27.5 nM; under setting [2], 46.1 nM.

For “UCGAACGGAAAUAAAGUAAAUAGACAUGAGGAUCACCCAUGUAAGGAUAUGCCUACUAAAAGUAGGCAGAAGGUACGCGUUCGA”, the “apparent Kd” value came out at 17.5 nM under setting [1] and 19.2 nM under setting [2].

Take “GCAUGCAAGUAGAAGGUCGGAUAUUUUGAUAACGAAGGAUAUACAGAAUCAUAUCCACAUGAUAACAUGAGGAUCACCCAUGUA”: the “apparent Kd” value is 14.7 nM under setting [1] and 15.8 nM under setting [2].

Take “GGGUACAUCGGAGGAUAUCAUGUAAAUACAUGAGGAUCACCCAUGUCGAUGGAGACAUCGGAGAUUGAGAAGGCCGAGGUACCG”: the “apparent Kd” value was 191 nM under setting [3] and 9.91 nM under setting [4].

As for “AUUUAGUGAGGAUAUGUGGCUUCGAUCGUGAGAUCGAGGCUACAGAAGGCACAUGAGGAUCACCCAUGUUCCUU”, the “apparent Kd” value was determined as 13.2 nM under setting [1] and 55.9 nM under setting [2].

For “UAUAUAUAGUAAGGAUAUGUAUUAAUCUUAUAAACAGAAGGUACUGACAUGAGGAUCACCCAUGUUUUAGUGUGGGCAUGUAGA”, the “apparent Kd” value by setting is: under setting [1], 78.1 nM; under setting [2], 103 nM.

These data come from the EternaBench riboswitch data.
